Results collected from several papers.
Target: Kappa-type opioid receptor (OPRK1, Homo sapiens, UniProt P41145)
Read-out: ligand displacement
Concentration: 10 µM

C[C@H](C(=O)N[C@H]1COc2ccccc2[C@@H]1S(C)(=O)=O)c1ccc(F)cc1 — inhibition: 1%
C[C@@H]1N=C(c2ccccc2F)c2cc(Br)ccc2-n2cnc(C(=O)O)c21 — inhibition (radioligand): 62.8%
COCc1c(-c2cc3cc(C)cc(OC)c3s2)c2c(N)ncnn2c1CN1CCNC(=O)C1 — inhibition (radioligand): 17%
Clc1ccc2c(C3CCN(CCc4c[nH]c5ccccc45)CC3)c[nH]c2c1 — inhibition (radioligand): 79%
CCc1ccccc1C(=O)Nc1n[nH]c2c(C)c(F)c(C3C(C#N)=C(C)N(C)C(C)=C3C#N)cc12 — inhibition: 16.1%
CC(C)N1CCC[C@H]1CNC(=O)c1cn(C2CCCC2)c(=O)c2c1c1ccccc1n2C — inhibition (radioligand): 5%
COc1ccc(C(=O)NCc2cc(C(C)C)no2)cc1OC1CCN(C)CC1 — inhibition (radioligand): 22%
C[C@@H]1C[C@H]2O[C@@H]2/C=C\C=C\C(=O)Cc2c(Cl)c(O)cc(O)c2C(=O)O1 — inhibition (radioligand; cell membranes): -56%
c1ccc(C2CCN(c3cnc4c(N5CCOCC5)nccn34)CC2)cc1 — inhibition: 6.44%
c1ccc(C(NCCNC(c2ccccc2)c2ccccc2)c2ccccc2)cc1 — inhibition: 88%
